# Measurements published in publication PMC2729689 (Hypertension, 2009).
# “Also recorded” adds a separate entry of the source. Where no end group is shown, it is not given here.
# What was measured:
# [1] = tested on: GC-C knockout mouse intestine; details: cited from earlier work
# [2] = tested on: GC-C knockout mouse kidneys; details: cited from earlier work
# [3] = target: GC-C (GC-C-expressing T84 cell line) (Homo sapiens, UniProt P25092); assay: T84 cell-based cyclic GMP bioassay
# Method in brief: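 Test peptide diluted into bioassay medium (1 mM IBMX, 137 mM NaCl, 5.4 mM KCl, 1.3 mM CaCl2, 1.0 mM MgSO4, 4.2 mM NaHCO3, phosphates, phenol red, 10 mM HEPES), pH readjusted to 7.0 if required, then applied to T84 cells for 30 min. Cells lysed; cyclic GMP measured by radioimmunoassay. Concentration-response data fitted with the log(agonist) vs response equation.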
# [4] = tested on: anesthetized rats (male Sprague Dawley); assay: Urinary sodium excretion; type: in vivo, rat
# kidney = details: cited from earlier work
# [5] = rat, mouse, and opossum forms; 37° C and neutral pH; cited from earlier work
# [6] = tested on: chymotrypsin-like activity in the kidney; details: cited from earlier work
# Sequence of GC-C (GC-C-expressing T84 cell line) (P25092 24-1073): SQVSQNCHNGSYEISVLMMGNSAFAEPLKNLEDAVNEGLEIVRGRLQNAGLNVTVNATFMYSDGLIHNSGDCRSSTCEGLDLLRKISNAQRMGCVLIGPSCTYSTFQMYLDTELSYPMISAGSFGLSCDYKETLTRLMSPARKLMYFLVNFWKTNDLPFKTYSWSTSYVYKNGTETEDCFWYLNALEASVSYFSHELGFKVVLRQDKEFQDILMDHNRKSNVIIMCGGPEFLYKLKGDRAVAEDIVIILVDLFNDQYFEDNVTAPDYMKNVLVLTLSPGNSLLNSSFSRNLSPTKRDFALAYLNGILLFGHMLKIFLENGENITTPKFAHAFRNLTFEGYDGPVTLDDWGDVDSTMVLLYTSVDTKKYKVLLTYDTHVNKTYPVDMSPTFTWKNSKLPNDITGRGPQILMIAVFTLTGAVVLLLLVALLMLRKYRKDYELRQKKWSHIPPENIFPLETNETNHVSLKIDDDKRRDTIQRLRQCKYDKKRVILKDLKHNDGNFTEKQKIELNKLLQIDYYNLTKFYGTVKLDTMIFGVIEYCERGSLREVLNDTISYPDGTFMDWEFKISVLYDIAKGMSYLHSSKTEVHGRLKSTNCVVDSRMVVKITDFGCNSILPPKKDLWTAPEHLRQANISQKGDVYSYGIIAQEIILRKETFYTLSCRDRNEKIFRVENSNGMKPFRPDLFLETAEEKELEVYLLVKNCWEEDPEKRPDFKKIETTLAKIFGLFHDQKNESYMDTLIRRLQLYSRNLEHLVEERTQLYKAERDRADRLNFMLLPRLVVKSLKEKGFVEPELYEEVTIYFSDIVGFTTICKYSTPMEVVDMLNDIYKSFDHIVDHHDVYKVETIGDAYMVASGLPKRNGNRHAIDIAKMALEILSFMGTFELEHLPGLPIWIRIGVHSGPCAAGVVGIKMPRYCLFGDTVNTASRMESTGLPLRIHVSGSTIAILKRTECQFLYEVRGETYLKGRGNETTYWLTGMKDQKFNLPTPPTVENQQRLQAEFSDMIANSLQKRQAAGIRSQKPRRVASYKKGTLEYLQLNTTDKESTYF
substance,measurement,setting,value
"rat Ugn: rat form of uroguanylin; A and B forms interconvert rapidly (TDECELCINVACTGC; not fully specified (bridges); ends and bridges not checked; UniProt P70668 92-106, looked up)",secretory response from the intestine,[1],"only small, residual secretory responses"
same,natriuretic response from the kidneys,[2],apparently full natriuretic responses
CCELCCNPACTGCY (also: bicyclic or more (positions not given here)) [ST-core],EC50 for cyclic GMP stimulation relative to huUgnA (fold lower),"[3]; T84 cells, no reference or data printed",about 10 fold
same,pharmacological profile of GC-C-mediated responses (rank order),[3]; described as well-established,"ST core > huUgnA >> huUgnB, with all three peptides acting as pure agonists"
same,natriuretic effect compared with huUgnA,"[4]; iv infusion, cumulative 3 hour, Figure 6b, words","the maximal natriuresis elicited by ST-core was slightly less and the response was shifted to the right; also recorded: right-shifted, but otherwise quite similar to those evoked by huUgnA"
same,pharmacological profile of the renal responses (rank order),"[4]; rat, in vivo","huUgnB ≥ huUgnA ≈ ST core, with physiological antagonism by huUgnA at high concentration"
"uroguanylin (NDDCELCVNVACTGCL; ends and bridges not checked; cysteine pairing not given here; UniProt Q16661 97-112, looked up) [Ugn]","natriuretic, kaliuretic, diuretic effect",kidney; every preparation that has been examined,"natriuretic, kaliuretic, and diuretic in every preparation that has been examined"
same,"natriuretic potency, Ugn versus Gn",kidney; words,a more potent natriuretic factor than Gn
same,rate of interconversion of the two conformations,[5],1–2 cycles per sec
"guanylin (PGTCEICAYAACTGC; ends and bridges not checked; cysteine pairing not given here; UniProt Q02747 101-115, looked up) [Gn]",susceptibility to proteolytic digestion,[6]; chymotrypsin-like activity in the kidney,susceptible to proteolytic digestion
same,detectability in urine,[6],undetectable in urine
same,"kaliuretic activity, Gn versus Ugn",kidney; words,more kaliuretic than Ugn
same,rate of interconversion of the two conformations,[5],1–2 cycles per sec
